# Compounds with a hit are over-represented: about 1.5% of the library has one in this group of screens.
# NR1D1 modulator: modulates human Rev-erb alpha binding to DNA | activity, % at 10 µM | AID 1259318 | 370,000 compounds, 0.79% hits | Rev-erbα–FITC-DNA binding, fluorescence polarization, 90 min | P20393;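 active = activity above about 14%, limit read from the data; passing the limit was not always enough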
# NR2E3 ag-1: human photoreceptor-specific nuclear receptor agonism. inhibition of corepressor binding, % at 3.98 µM. 360,000 compounds, 0.35% hits. AID 602229. CHO-S Gal4-NCOR/VP16-NR2E3 two-hybrid, luciferase. Q9Y5X4;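 active = inhibition above the mean of all tested compounds plus 3 SD, cut at about 70% in these data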;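 also: higher means lower luciferase signal from less NR2E3 corepressor binding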
# Target sequence (Q9Y5X4 whole entry, looked up, the tested form may be a part): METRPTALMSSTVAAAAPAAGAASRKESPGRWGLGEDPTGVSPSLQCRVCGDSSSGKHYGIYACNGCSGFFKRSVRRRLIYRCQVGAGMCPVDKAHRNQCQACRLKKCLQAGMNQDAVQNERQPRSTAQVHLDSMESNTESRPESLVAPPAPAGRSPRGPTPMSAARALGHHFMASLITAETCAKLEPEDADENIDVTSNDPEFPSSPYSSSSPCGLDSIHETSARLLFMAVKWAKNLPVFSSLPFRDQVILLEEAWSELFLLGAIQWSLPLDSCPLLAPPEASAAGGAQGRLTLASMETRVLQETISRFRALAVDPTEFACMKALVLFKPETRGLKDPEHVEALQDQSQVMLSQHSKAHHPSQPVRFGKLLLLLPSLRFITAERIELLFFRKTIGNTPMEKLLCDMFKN
# NR2E3 ag-2: activates human photoreceptor nuclear receptor NR2E3. GST-NR2E3/biotin-RetCOR TR-FRET, 1536-well. inhibition of corepressor binding, % at 4.78 µM. 320,000 compounds, 0.12% hits. AID 2300;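 active = percent inhibition above the cutoff of mean plus 3 SD of all tested compounds, set per screening campaign, cut at about 20% in these data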
#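 Material: NR2E3–RetCOR corepressor complex / Amount: 1.35 nM GST-NR2E3 / Medium: Tris pH 7.5 / Compound: single nominal compound dose of 4.8 µM / Incubation: 5 h at 4 °C / Technique: TR-FRET, Eu(K)-anti-GST donor, streptavidin-D2 acceptor, ex 340, em 617/671 nm / Read-out basis: percent loss of FRET ratio relative to control wells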
# PG9 binder: binds the HIV-1 gp120 antibody PG9; TR-FRET gp120-PG9 antibody binding; inhibition, % at 6.7 µM; 360,000 compounds, 0.43% hits; in the data active = inhibition above about 8.5%
# Hits are given with their value; - = inactive; . = not tested or not shown.
SMILES,NR1D1 modulator,NR2E3 ag-1,NR2E3 ag-2,PG9 binder
CCN1CCN(CCCNc2ncnc3nc[nH]c23)CC1,-,-,-,13.7
O=C(CSc1nnc(-c2cccs2)o1)OC1CCCCC1,-,-,-,-
CC1Cc2cc(/C(O)=C3/C(=O)C(=O)N(CCN4CCOCC4)C3c3cccc(Cl)c3)ccc2O1 (stereo not given),-,-,-,11
COc1cc(OC)cc(C(=O)Nc2ccc(-c3nc4ccccc4o3)cc2)c1,-,-,-,-
CCOC(=O)CC[C@@]1(C(=O)OCC)C[C@@H](CC(=O)NCCCN2CCCC2=O)C(=O)N2CCCC=C21,-,.,.,.
O=C1C(Nc2ccccc2)=C/C(=N/S(=O)(=O)c2cccs2)c2ccccc21,.,102,-,.
CN1C(=O)NC(c2ccccc2[N+](=O)[O-])C2=C1CCCC2=O (stereo not given),-,-,-,-
CC1c2[nH]c3ccccc3c2C[C@H]2C(=O)N(CCO)CC(=O)N12 (stereo not given in full),-,-,-,-
CCOC(=O)c1cc2c(nc1NC(=S)Nc1ccccc1)CC(C)(C)OC2,-,-,-,-
COc1ccccc1CCNC(=O)CSc1ccc(-c2cccs2)nn1,-,-,-,-
Cc1ccc(S(=O)(=O)/N=C2/C=C(Sc3ncn[nH]3)C(=O)c3ccccc32)cc1,.,106,-,.
c1ccc(Nc2nc(-c3ccccn3)cs2)cc1,-,-,-,-
CN1CCN(c2ccc(-c3ccc4ccccc4n3)cc2)CC1,-,87,.,-
O=C(CSc1nc(-c2ccccc2)nc2ccccc12)Nc1nccs1,-,-,-,28.8
CSc1ccc(CN(C)C(=O)c2cccc(S(=O)(=O)N3CCN(Cc4ccccc4)CC3)c2)cc1,-,70.5,-,-
C[C@@H](O)[C@H]1C(=O)N2C(C(=O)O)=C(SC3Cn4cnc[n+]4C3)[C@H](C)[C@H]12 (stereo not given in full),-,.,.,.
CSc1nc(C)c2c(n1)N(c1ccc(F)cc1)CC2,-,-,-,10.3
CCOC(=O)c1c(N2C(=O)Nc3cc(Cl)c(Cl)cc3N2O)sc2c1CCCCC2,.,91.6,-,.
COc1cccc(CNC(=O)C(=O)N2CCC3(CC2)OCCN3S(=O)(=O)c2ccc(C)cc2)c1,-,-,-,-
CC1CCC2(CCC(=O)N2CCCOC(=O)c2ccccc2)CC1 (stereo not given),-,.,.,.
CCOC(=O)Cn1cc(CN2C(C(=O)OC)CN(Cc3ccc(Cl)cc3)CCS2(=O)=O)nn1 (stereo not given),-,.,.,.
Cc1cc(C)n(-c2nc(NC(C)C)nc(NC(C)C)n2)n1,-,81,-,-
COc1ccc(S(=O)(=O)Nc2ccccn2)cc1,-,-,-,-
CCOC(=O)/C(=N\Nc1ccc(Br)cc1)N1CC(C)OC(C)C1 (stereo not given),.,76.6,-,.
C(=C\c1ccccc1)/CN1CCN(c2ncnc3c2oc2ccccc23)CC1,-,98,-,-
SMILES,NR1D1 modulator,NR2E3 ag-1,NR2E3 ag-2,PG9 binder
O=S(=O)(c1ccc2c(c1)OCCO2)N1CCN(c2ncnc3sccc23)CC1,-,87,-,-
Cc1cccc(N2CCN(S(=O)(=O)c3ccc4c(c3)n(C)c(=O)c(=O)n4C)CC2C)c1 (stereo not given),-,-,-,-
C[C@H](O)[C@@H]1C(=O)N2CCc3c([nH]c4c(-c5ccc6c(c5)OCO6)cccc34)[C@@H]2C[C@@H]1N(C)C(=O)OCc1ccccc1,-,.,.,.
CCSc1nc(-c2ccc(OC)cc2)cc(-c2ccccc2)c1C#N,-,-,-,-
COc1ccc(NC(=O)C(Cl)=C(Cl)Cl)cn1,-,-,.,-
Cc1ccc(C2=C(O)c3ccccc3C(=O)C2=O)cc1,-,-,-,-
OC(c1ccc(Cl)c(Cl)c1)c1ncc(-c2ccc(Cl)cc2)[nH]1 (stereo not given),-,-,.,-
C=CCC1(CC=C)CCCN1C(=O)CC1C(=O)NCCN1Cc1cccc(OC)c1OC (stereo not given),-,-,-,-
CCCCCc1ccc(S(=O)(=O)NCCc2ccncc2)cc1,-,88.4,-,-
N#Cc1cc2c(nc1SCC(=O)Nc1nccs1)CCCCC2,-,-,-,37.0
Cc1cc(N2CCN(C(=O)Oc3ccc(-c4ccccc4)cc3)CC2)c2ccccc2n1,-,.,.,.
OCCN1CCN(c2nc(-c3ccccc3)c3cc(Br)ccc3n2)CC1,-,-,-,8.7
N#Cc1c(-c2ccc(Cl)cc2)n(O)c2ccccc12,.,98.5,.,.
COc1ccc(-c2cc(C3CCN(c4ccc(C(C)=O)cc4[N+](=O)[O-])CC3)[nH]n2)cc1,-,72.8,-,-
Cc1cc(/C=C\c2ccc3cc(N(C)C)ccc3[n+]2C)c(C)n1-c1ccccc1,.,100.1,-,.
CC(=O)c1cc(-c2ccccc2S(=O)(=O)NC(C)(C)C)c(=O)n2c1CCC2,-,.,.,.
C/C=N/NC(=O)c1cc(Br)ccc1O,-,-,-,-
CC(C)Oc1ccc(CNC(=O)Cn2c(=O)c3cccn3c3cccnc32)cc1,-,-,-,-
COc1ccc(/C(O)=C2/C(=O)C(=O)N(CCN(C)C)C2c2ccccc2)cc1Cl (stereo not given),-,-,-,8.7
Cc1ccc2cc(C#N)c(SCC(=O)NCc3ccco3)nc2c1,-,-,-,-
Cc1cc(C(=O)CSc2nnc(N)s2)c(C)n1Cc1cccs1,-,-,-,-
COc1cccc(-c2c(C(=O)N/N=C(\C)COc3ccccc3)nnn2-c2nonc2N)c1,-,-,-,-

# Screens from PubChem BioAssay.
